The values that follow come from ChEMBL document CHEMBL1128595, “Synthesis and biological activity of 7-alkylidenecephems” (J Med Chem, 1995).

Data set [1] deals with T1, Beta-lactamase (Enterobacter cloacae, UniProt P05364). Nature of the data set: The concentration of compound to inhibit Beta-lactamase was measured on Enterobacter cloacae SC 12368. It counts as functional.
The target in data set [2] is T2, Beta-lactamase TEM (Escherichia coli, UniProt P62593). The experiment in a line: (§1) The concentration of compound to inhibit Beta-lactamase was measured on Escherichia coli WC3310. It counts as functional. The gist of the method:
(§2)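 TEM-2 β-lactamase partially purified from E. coli W3310 (freeze-thaw lysis, DNase, Sephadex G-75 gel filtration). Enzyme preincubated with varied inhibitor in 50 mM phosphate buffer pH 7.2 at 25 °C for 10 min. Aliquot then diluted into nitrocefin (the more concentrated standard solution), and hydrolysis rate read at 482 nm.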

Data set [3] deals with T1, Beta-lactamase. The experiment in a line: The concentration of compound to inhibit Beta-lactamase was measured on Enterobacter cloacae P99. It counts as functional.
For data set [4], the target named is T1, Beta-lactamase. The experiment in a line: The concentration of compound to inhibit beta-lactamase was measured on Enterobacter cloacae P99. It counts as functional.
Data set [5] has as its target T2, Beta-lactamase TEM. Nature of the data set: (§3) The concentration of compound to inhibit beta-lactamase was measured on Escherichia coli WC3310. It counts as functional. The gist of the method:
as §2

The target in data set [6] is T1, Beta-lactamase. Nature of the data set: The concentration of compound to inhibit beta-lactamase was measured on Enterobacter cloacae SC 12368. It counts as functional.
Data set [7] concerns the target T2, Beta-lactamase TEM. The data set is described as §3. It counts as functional. The gist of the method: (§4)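 TEM-2 β-lactamase partially purified from E. coli W3310 (freeze-thaw lysis, DNase, Sephadex G-75 gel filtration). Enzyme preincubated with varied inhibitor in 50 mM phosphate buffer pH 7.2 at 25 °C for 10 min.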
The source holds these as a separate data set.

Data set [8] can be described thus: The pseudo second order rate constant of inhibition (k3'') was measured by using Kitz and Wilson method. It counts as ADME. The gist of the method: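 Kitz–Wilson analysis with E. cloacae P99 β-lactamase in 50 mM phosphate pH 7.2 at 25 °C. Enzyme incubated with five inhibitor concentrations (assay 2.8 × 10⁻⁸ to 1.4 × 10⁻⁷ M; enzyme 2.56 nM final). Aliquots taken at 30 s intervals over 5 min, diluted into nitrocefin (0.19 mM), absorbance at 482 nm read for 10 s. Reciprocal rate constants plotted against reciprocal inhibitor concentration.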

Data set [9] addresses T2, Beta-lactamase TEM. The data set is described as §1. It counts as functional. The gist of the method:
as §4
The source holds these as a separate data set.

T2 sequence (P62593 whole entry): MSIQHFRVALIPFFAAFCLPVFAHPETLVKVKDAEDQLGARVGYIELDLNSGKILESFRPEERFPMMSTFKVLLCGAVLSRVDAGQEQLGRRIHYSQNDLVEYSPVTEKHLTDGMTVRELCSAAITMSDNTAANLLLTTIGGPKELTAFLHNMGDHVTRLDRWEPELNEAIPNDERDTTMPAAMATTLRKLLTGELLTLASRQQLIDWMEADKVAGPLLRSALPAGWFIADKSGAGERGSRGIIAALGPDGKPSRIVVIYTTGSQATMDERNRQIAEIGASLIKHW
T1 sequence (P05364 whole entry): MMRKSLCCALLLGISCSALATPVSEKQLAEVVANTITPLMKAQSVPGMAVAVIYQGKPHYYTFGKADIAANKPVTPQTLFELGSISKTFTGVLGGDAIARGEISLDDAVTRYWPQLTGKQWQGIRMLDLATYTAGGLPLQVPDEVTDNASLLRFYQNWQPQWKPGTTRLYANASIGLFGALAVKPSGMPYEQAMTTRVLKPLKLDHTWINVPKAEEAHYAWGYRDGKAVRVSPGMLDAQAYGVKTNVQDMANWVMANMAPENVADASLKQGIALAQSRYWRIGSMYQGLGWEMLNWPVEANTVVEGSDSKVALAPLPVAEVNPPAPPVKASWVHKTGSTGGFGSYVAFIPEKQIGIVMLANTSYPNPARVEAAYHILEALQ

For `CC(=O)OCC1=C(C(=O)O)N2C(=O)/C(=C/c3ccccn3)[C@H]2SC1`, the IC50 (as a rule, the concentration that gives 50% inhibition) against Beta-lactamase [1] was above 20 µM; on Beta-lactamase TEM [2] it was above 2 µM; at Beta-lactamase [3] it was above 20 µM.
Regarding `CC(=O)OCC1=C(C(=O)O)N2C(=O)/C(=C/C(C)(C)C)[C@H]2SC1`, the IC50 at Beta-lactamase [4], against Beta-lactamase TEM [5] and on Beta-lactamase [6] was above 20 µM throughout.
For the molecule `CC(=O)/C=C1/C(=O)N2C(C(=O)O)=C(COC(C)=O)CS[C@H]12`, the IC50 at Beta-lactamase [1], against Beta-lactamase TEM [2] and at Beta-lactamase [3] was above 20 µM each time.
For the molecule `CC(=O)OCC1=C(C(=O)O)N2C(=O)/C(=C/C(C)(C)C)[C@H]2S(=O)(=O)C1`, the IC50 against Beta-lactamase [4], against Beta-lactamase TEM [5] and against Beta-lactamase [6] was above 20 µM each time.
`CC(=O)OCC1=C(C(=O)O)N2C(=O)/C(=C/c3ccccc3)[C@H]2S(=O)(=O)C1`: the IC50 was above 20 µM at Beta-lactamase TEM [7], 6.25 µM on Beta-lactamase [4] and 6.8 µM at Beta-lactamase [6].
As to `CC(=O)OCC1=C(C(=O)[O-])N2C(=O)C(=C=CC(C)(C)C)[C@H]2S(=O)(=O)C1.[Na+]`, the IC50 against Beta-lactamase [1] was 0.26 µM; on Beta-lactamase TEM [2], above 20 µM; at Beta-lactamase [3] it was 0.13 µM. For the same molecule, the k3' in [8] is 1.7e+06 L (M min)-1.
Take `CC(=O)OCC1=C(C(=O)O)N2C(=O)/C(=C/C=O)[C@H]2SC1`: the IC50 was 16.5 µM against Beta-lactamase [1], above 20 µM against Beta-lactamase TEM [2] and 8.2 µM against Beta-lactamase [3].
As to `CON(C)C(=O)/C=C1/C(=O)N2C(C(=O)O)=C(COC(C)=O)CS[C@H]12`, the 50% inhibitory concentration (IC50) on Beta-lactamase TEM [7], against Beta-lactamase [4] and on Beta-lactamase [6] was above 20 µM in each case.
Take `C[C@]1(Cn2ccnn2)[C@H](C(=O)[O-])N2C(=O)C[C@H]2S1(=O)=O.[Na+]` [TAZOBACTAM SODIUM]: the k3' in [8] is 74000 L (M min)-1.
For `CC(=O)OCC1=C(C(=O)O)N2C(=O)/C(=C/CO)[C@H]2S(=O)(=O)C1`, the IC50 on Beta-lactamase [4], at Beta-lactamase TEM [5] and against Beta-lactamase [6] was above 20 µM each time.
Regarding `CC(=O)OCC1=C(C(=O)O)N2C(=O)/C(=C\Br)[C@H]2SC1`, the half-inhibitory concentration (IC50) against Beta-lactamase [1], against Beta-lactamase TEM [9] and at Beta-lactamase [3] was above 20 µM each time.
On to `CC(=O)OCC1=C(C(=O)O)N2C(=O)/C(=C/C(=O)OC(C)(C)C)[C@H]2S(=O)(=O)C1`, for which the half-maximal inhibitory concentration (IC50) against Beta-lactamase TEM [7] was determined as 0.005 µM; against Beta-lactamase [4], 7.8 µM; at Beta-lactamase [6], 5.9 µM.
`O=C([O-])[C@H]1/C(=C/CO)O[C@@H]2CC(=O)N21.[Na+]` [CLAVULANIC ACID (SODIUM)]: the “k3'” value in [8] is reported as 799 L (M min)-1.
Consider `CC(=O)OCC1=C(C(=O)O)N2C(=O)C(=C(Br)Br)[C@H]2S(=O)(=O)C1`, for which the IC50 at Beta-lactamase TEM [7], at Beta-lactamase [4] and on Beta-lactamase [6] was above 20 µM each time.
As to `CC(=O)OCC1=C(C(=O)O)N2C(=O)C(=C(Cl)Cl)[C@H]2SC1`, the IC50 against Beta-lactamase [1], at Beta-lactamase TEM [2] and on Beta-lactamase [3] was above 20 µM each time.
Turning to `CC(=O)OCC1=C(C(=O)O)N2C(=O)C(=C(Cl)Cl)[C@H]2S(=O)(=O)C1`, the values for the IC50 on Beta-lactamase TEM [7], against Beta-lactamase [4] and against Beta-lactamase [6] were 8.3 µM, above 20 µM and above 20 µM, respectively.
In the case of `CC(=O)OCC1=C(C(=O)O)N2C(=O)/C(=C/C(=O)OC(C)(C)C)[C@H]2SC1`, the values for the IC50 at Beta-lactamase [1], at Beta-lactamase TEM [2] and at Beta-lactamase [3] were above 20 µM, above 20 µM and 2.5 µM, respectively.
With `CC(=O)OCC1=C(C(=O)O)N2C(=O)/C(=C\Br)[C@H]2S(=O)(=O)C1`, the IC50 against Beta-lactamase [4], on Beta-lactamase TEM [5] and against Beta-lactamase [6] was above 20 µM in each case.
With `CC(=O)OCC1=C(C(=O)O)N2C(=O)/C(=C/c3ccccc3)[C@H]2SC1`, the IC50 against Beta-lactamase [1], on Beta-lactamase TEM [2] and on Beta-lactamase [3] was above 20 µM in each case.
Take `CC(=O)OCC1=C(C(=O)O)N2C(=O)C(=C(Br)Br)[C@H]2SC1`: the IC50 at Beta-lactamase [1], at Beta-lactamase TEM [2] and at Beta-lactamase [3] was above 20 µM each time.
In the case of `CC(=O)OCC1=C(C(=O)O)N2C(=O)/C(=C\c3ccccc3)[C@H]2S(=O)(=O)C1`, the IC50 on Beta-lactamase TEM [7], against Beta-lactamase [4] and against Beta-lactamase [6] was above 20 µM in each case.
In the case of `CC(=O)OCC1=C(C(=O)[O-])N2C(=O)/C(=C/c3ccccn3)[C@H]2S(=O)(=O)C1.[Na+]`, the results for the IC50 against Beta-lactamase TEM [7], against Beta-lactamase [4] and on Beta-lactamase [6] were 0.8 µM, 0.025 µM and 0.025 µM, respectively. The k3' in [8] is 5.3e+06 L (M min)-1.
